Values after ≈ are worked out from the molar mass of the structure shown.

One assay deals with Acinetobacter baumannii. Nature of the assay: Antibacterial activity against gram-negative Acinetobacter baumannii AB250 by CLSI method. In kind it is functional. Put shortly:
(§1)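 Broth microdilution MIC per CLSI in cation-adjusted Mueller Hinton broth, prepared fresh and held at 4 °C. Defibrinated horse blood added where appropriate. Compounds serially diluted in sterile deionized water. Strains from ATCC unless otherwise noted. Runs accepted when comparator antibiotics fell within QC ranges for ATCC quality control strains.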
In turn, `CC1CCC(c2cc(O)c3c(c2C(F)(F)F)C[C@H]2C[C@H]4[C@H](N(C)C)C(O)=C(C(N)=O)C(=O)[C@@]4(O)C(O)=C2C3=O)N1C` (stereo not given in full) gave an MIC of 2 µg/mL (≈ 3.45 µM).
In turn, `CN(C)[C@@H]1C(O)=C(C(N)=O)C(=O)[C@@]2(O)C(O)=C3C(=O)c4c(O)cc([C@@H]5CCCN5)cc4C[C@H]3C[C@@H]12` gave a minimal inhibitory concentration (MIC) above 32 µg/mL.

The next assay deals with Stenotrophomonas maltophilia. Nature of the assay: Antibacterial activity against gram-negative Stenotrophomonas maltophilia SM256 by CLSI method. The assay is classed as functional. Put shortly:
as §1
For `CC1CCC(c2cc(O)c3c(c2C(F)(F)F)C[C@H]2C[C@H]4[C@H](N(C)C)C(O)=C(C(N)=O)C(=O)[C@@]4(O)C(O)=C2C3=O)N1C` (stereo not given in full), the MIC turned out to be 2 µg/mL (≈ 3.45 µM).
`CN(C)[C@@H]1C(O)=C(C(N)=O)C(=O)[C@@]2(O)C(O)=C3C(=O)c4c(O)cc([C@@H]5CCCN5)cc4C[C@H]3C[C@@H]12` came in with an MIC of 32 µg/mL (≈ 66.2 µM).

A further assay deals with Burkholderia cenocepacia. The assay is described as follows: Antibacterial activity against gram-negative Burkholderia cenocepacia BC240 by CLSI method. The assay is classed as functional. Put shortly:
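Defibrinated horse blood added where appropriate. Compounds serially diluted in sterile deionized water. Strains from ATCC unless otherwise noted. Runs accepted when comparator antibiotics fell within QC ranges for ATCC quality control strains.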
With `CC1CCC(c2cc(O)c3c(c2C(F)(F)F)C[C@H]2C[C@H]4[C@H](N(C)C)C(O)=C(C(N)=O)C(=O)[C@@]4(O)C(O)=C2C3=O)N1C` (stereo not given in full), the lowest concentration to inhibit growth (MIC) was 8 µg/mL (≈ 13.8 µM).
Still for that read-out and setting: then `CN(C)[C@@H]1C(O)=C(C(N)=O)C(=O)[C@@]2(O)C(O)=C3C(=O)c4c(O)cc([C@@H]5CCCN5)cc4C[C@H]3C[C@@H]12`, with above 32 µg/mL.

The next assay relates to Enterococcus faecalis. The assay is described as follows: Antibacterial activity against gram-positive Enterococcus faecalis EFs327 harboring tet(M) by CLSI method. The assay is classed as functional. The method, boiled down:
(§2)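 CLSI broth microdilution MIC in fresh cation-adjusted Mueller Hinton broth, supplemented with defibrinated horse blood where appropriate. Compounds serially diluted in sterile deionized water. Runs accepted when comparator antibiotics against ATCC quality-control strains fell within recommended ranges.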
`CC1CCC(c2cc(O)c3c(c2C(F)(F)F)C[C@H]2C[C@H]4[C@H](N(C)C)C(O)=C(C(N)=O)C(=O)[C@@]4(O)C(O)=C2C3=O)N1C` (stereo not given in full) displayed a minimal inhibitory concentration (MIC) of 2 µg/mL (≈ 3.45 µM).
Same read-out and setting: the figure for `CN(C)[C@@H]1C(O)=C(C(N)=O)C(=O)[C@@]2(O)C(O)=C3C(=O)c4c(O)cc([C@@H]5CCCN5)cc4C[C@H]3C[C@@H]12` is above 32 µg/mL.

A further assay has as its system Enterococcus faecium. Nature of the assay: Antibacterial activity against gram-positive Enterococcus faecium EFm404 harboring tet(M) by CLSI method. The assay is classed as functional. Put shortly:
as §2
Compound `CC1CCC(c2cc(O)c3c(c2C(F)(F)F)C[C@H]2C[C@H]4[C@H](N(C)C)C(O)=C(C(N)=O)C(=O)[C@@]4(O)C(O)=C2C3=O)N1C` (stereo not given in full) displayed an MIC of 1 µg/mL (≈ 1.73 µM).
Same read-out and setting: the figure for `CN(C)[C@@H]1C(O)=C(C(N)=O)C(=O)[C@@]2(O)C(O)=C3C(=O)c4c(O)cc([C@@H]5CCCN5)cc4C[C@H]3C[C@@H]12` is 16 µg/mL (≈ 33.1 µM).

The subject of another assay is Klebsiella pneumoniae. The assay is described as follows: Antibacterial activity against gram-negative Klebsiella pneumoniae KP457 harboring blacTX-M-15 extended spectrum beta-lactamase gene by CLSI method. In kind it is functional. The method, boiled down:
as §2
Compound `CC1CCC(c2cc(O)c3c(c2C(F)(F)F)C[C@H]2C[C@H]4[C@H](N(C)C)C(O)=C(C(N)=O)C(=O)[C@@]4(O)C(O)=C2C3=O)N1C` (stereo not given in full) had a minimal inhibitory concentration (MIC) of 8 µg/mL (≈ 13.8 µM).
With `CN(C)[C@@H]1C(O)=C(C(N)=O)C(=O)[C@@]2(O)C(O)=C3C(=O)c4c(O)cc([C@@H]5CCCN5)cc4C[C@H]3C[C@@H]12`, the minimal inhibitory concentration (MIC) is 0.5 µg/mL (≈ 1.03 µM).

Another assay concerns Proteus mirabilis. Nature of the assay: Antibacterial activity against gram-negative Proteus mirabilis PM385 by CLSI method. The assay is classed as functional. The method, boiled down: as §1
The compound `CC1CCC(c2cc(O)c3c(c2C(F)(F)F)C[C@H]2C[C@H]4[C@H](N(C)C)C(O)=C(C(N)=O)C(=O)[C@@]4(O)C(O)=C2C3=O)N1C` (stereo not given in full) gave an MIC of 4 µg/mL (≈ 6.9 µM).
The compound `CN(C)[C@@H]1C(O)=C(C(N)=O)C(=O)[C@@]2(O)C(O)=C3C(=O)c4c(O)cc([C@@H]5CCCN5)cc4C[C@H]3C[C@@H]12` registered an MIC of 0.25 µg/mL (≈ 0.517 µM).

The next assay relates to Pseudomonas aeruginosa. Nature of the assay: Antibacterial activity against gram-negative Pseudomonas aeruginosa PA555 by CLSI method. The assay is classed as functional. Put shortly:
as §1
`CC1CCC(c2cc(O)c3c(c2C(F)(F)F)C[C@H]2C[C@H]4[C@H](N(C)C)C(O)=C(C(N)=O)C(=O)[C@@]4(O)C(O)=C2C3=O)N1C` (stereo not given in full): the MIC was above 32 µg/mL.
As for `CN(C)[C@@H]1C(O)=C(C(N)=O)C(=O)[C@@]2(O)C(O)=C3C(=O)c4c(O)cc([C@@H]5CCCN5)cc4C[C@H]3C[C@@H]12`, the MIC worked out at 16 µg/mL (≈ 33.1 µM).

The test system of another assay is Enterobacter cloacae. Nature of the assay: Antibacterial activity against gram-negative Enterobacter cloacae EC1603 harboring tet(A) by CLSI method. The assay is classed as functional. The method, boiled down: as §2
In turn, `CC1CCC(c2cc(O)c3c(c2C(F)(F)F)C[C@H]2C[C@H]4[C@H](N(C)C)C(O)=C(C(N)=O)C(=O)[C@@]4(O)C(O)=C2C3=O)N1C` (stereo not given in full) registered an MIC of 16 µg/mL (≈ 27.6 µM).
Compound `CN(C)[C@@H]1C(O)=C(C(N)=O)C(=O)[C@@]2(O)C(O)=C3C(=O)c4c(O)cc([C@@H]5CCCN5)cc4C[C@H]3C[C@@H]12` registered a minimum inhibitory concentration (MIC) of 4 µg/mL (≈ 8.27 µM). Against the preceding compound, the MIC is about 4-fold lower.

The test system of a further assay is Staphylococcus aureus. Nature of the assay: Antibacterial activity against gram-positive Staphylococcus aureus SA101 by CLSI method. The assay is classed as functional. Put shortly:
as §1
With `CC1CCC(c2cc(O)c3c(c2C(F)(F)F)C[C@H]2C[C@H]4[C@H](N(C)C)C(O)=C(C(N)=O)C(=O)[C@@]4(O)C(O)=C2C3=O)N1C` (stereo not given in full), the MIC worked out at 0.5 µg/mL (≈ 0.863 µM).
On the same count and under the same terms, then `CN(C)[C@@H]1C(O)=C(C(N)=O)C(=O)[C@@]2(O)C(O)=C3C(=O)c4c(O)cc([C@@H]5CCCN5)cc4C[C@H]3C[C@@H]12`, with 4 µg/mL (≈ 8.27 µM).

In a further assay the test system is Staphylococcus aureus. The assay is described as follows: Antibacterial activity against gram-positive Staphylococcus aureus SA161 harboring tet(M) by CLSI method. The assay is classed as functional. Put shortly: as §2
In the case of `CC1CCC(c2cc(O)c3c(c2C(F)(F)F)C[C@H]2C[C@H]4[C@H](N(C)C)C(O)=C(C(N)=O)C(=O)[C@@]4(O)C(O)=C2C3=O)N1C` (stereo not given in full), the MIC was determined as 1 µg/mL (≈ 1.73 µM).
For the compound `CN(C)[C@@H]1C(O)=C(C(N)=O)C(=O)[C@@]2(O)C(O)=C3C(=O)c4c(O)cc([C@@H]5CCCN5)cc4C[C@H]3C[C@@H]12`, the MIC was above 32 µg/mL.

In a further assay the test system is Staphylococcus aureus. The assay is described as follows: Antibacterial activity against gram-positive Staphylococcus aureus SA158 harboring tet(K) by CLSI method. The assay is classed as functional. Put shortly: as §2
Turning to `CC1CCC(c2cc(O)c3c(c2C(F)(F)F)C[C@H]2C[C@H]4[C@H](N(C)C)C(O)=C(C(N)=O)C(=O)[C@@]4(O)C(O)=C2C3=O)N1C` (stereo not given in full), it took 0.125 µg/mL (≈ 0.216 µM) to inhibit growth (MIC).
The compound `CN(C)[C@@H]1C(O)=C(C(N)=O)C(=O)[C@@]2(O)C(O)=C3C(=O)c4c(O)cc([C@@H]5CCCN5)cc4C[C@H]3C[C@@H]12` yielded a minimum inhibitory concentration (MIC) of 0.5 µg/mL (≈ 1.03 µM).

For the next assay, the system named is Streptococcus pneumoniae. The assay is described as follows: Antibacterial activity against gram-positive Streptococcus pneumoniae SP160 harboring tet(M) by CLSI method. The assay is classed as functional. Put shortly:
as §2
Compound `CC1CCC(c2cc(O)c3c(c2C(F)(F)F)C[C@H]2C[C@H]4[C@H](N(C)C)C(O)=C(C(N)=O)C(=O)[C@@]4(O)C(O)=C2C3=O)N1C` (stereo not given in full) yielded an MIC of 0.0312 µg/mL (≈ 0.0538 µM).
On the same count and under the same terms, then `CN(C)[C@@H]1C(O)=C(C(N)=O)C(=O)[C@@]2(O)C(O)=C3C(=O)c4c(O)cc([C@@H]5CCCN5)cc4C[C@H]3C[C@@H]12`, with 8 µg/mL (≈ 16.5 µM).

In another assay the test system is Escherichia coli. Nature of the assay: Antibacterial activity against gram-negative Escherichia coli EC107 by CLSI method. In kind it is functional. Put shortly:
as §1
`CC1CCC(c2cc(O)c3c(c2C(F)(F)F)C[C@H]2C[C@H]4[C@H](N(C)C)C(O)=C(C(N)=O)C(=O)[C@@]4(O)C(O)=C2C3=O)N1C` (stereo not given in full) yielded a minimum inhibitory concentration (MIC) of 0.5 µg/mL (≈ 0.863 µM).
`CN(C)[C@@H]1C(O)=C(C(N)=O)C(=O)[C@@]2(O)C(O)=C3C(=O)c4c(O)cc([C@@H]5CCCN5)cc4C[C@H]3C[C@@H]12` came in with an MIC of 0.25 µg/mL (≈ 0.517 µM).

The subject of a further assay is Escherichia coli. Nature of the assay: Antibacterial activity against gram-negative Escherichia coli EC155 harboring tet(A) by CLSI method. In kind it is functional. The method, boiled down:
as §2
With `CC1CCC(c2cc(O)c3c(c2C(F)(F)F)C[C@H]2C[C@H]4[C@H](N(C)C)C(O)=C(C(N)=O)C(=O)[C@@]4(O)C(O)=C2C3=O)N1C` (stereo not given in full), the lowest concentration to inhibit growth (MIC) was 2 µg/mL (≈ 3.45 µM).
With `CN(C)[C@@H]1C(O)=C(C(N)=O)C(=O)[C@@]2(O)C(O)=C3C(=O)c4c(O)cc([C@@H]5CCCN5)cc4C[C@H]3C[C@@H]12`, inhibition of growth (MIC) required 4 µg/mL (≈ 8.27 µM).
